Only some compounds are listed: those with a hit (about 4.7% of all), similar ones and a draw of the others.
AHR activator = AHR activators, primary screen, cell-based, luminescence, luciferase reporter, human; 320,000 compounds, 2.5% hits; AID 2796, 2010; Aryl hydrocarbon receptor (Homo sapiens), P35869; AHR-responsive luciferase reporter cells; activation, % at 5 µM; in the data active = activation above about 47%;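 note: 0% = vehicle wells and 100% = reference agonist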
MC4R ag barr = MC4R agonists recruiting beta-arrestin, primary screen, cell-based, luminescence, agonist arm of biased-ligand search; U2OS MC4R beta-arrestin complementation; percent of melanotan II response, DMSO zero; activation, % at 8.9 µM; 360,000 compounds, 0.98% hits;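 active = activation above a per-plate cutoff, the mean activation of sample wells on that plate plus 3 SD, cut at about 8% in these data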
m5-HT2A agonist = mouse Htr2a agonists via beta-arrestin recruitment, primary screen, cell-based, luminescence; 5-hydroxytryptamine receptor 2A (Mus musculus), P35363; 360,000 compounds, 0.66% hits; CHO-K1 mHTR2A beta-arrestin complementation; percent of 30 µM serotonin response; activation, % at 7.6 µM; AID 624169, 2012;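 active = activation above a run cutoff, the mean activation of all tested compounds plus 3 SD, cut at about 14% in these data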;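 note: 0% = plate median of compound wells and 100% = 30 µM serotonin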
MC4R antagonist = MC4R antagonists of cAMP signaling, primary screen, cell-based, TR-FRET, antagonist arm of biased-ligand search; inhibition, % at 6.5 µM; Melanocortin receptor 4 (Homo sapiens), P32245; 360,000 compounds, 0.48% hits; MC4R-expressing cells, MTII-stimulated cAMP, LANCE TR-FRET;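 active = inhibition above its plate's cutoff, the mean of tested wells on that plate plus 3 SD, cut at about 29% in these data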;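 note: 0% = Melanotan II alone and 100% = Melanotan II plus saturating MCL0020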
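Assay system: human MC4R-expressing U2OS cells; reagent: Melanotan II stimulation of cells; dosing: 6.5 µM single dose; timing: compound 30 min, challenge 1 h, detection 1 h; signal: TR-FRET cAMP assay; replicates: one well per compound, no replicates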
FXN GAA850 act = FXN promoter activators, primary screen, cell-based, luciferase luminescence, HEK293 lucGAA850; HEK293 lucGAA850 FXN promoter luciferase reporter, 24 h; percent of 10 µM SAHA response; activation, % at 6 µM; 360,000 compounds, 0.56% hits;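 active = activation above the average of all compounds screened plus 3 SD, cutoff fixed separately per campaign, cut at about 7.5% in these data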;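 note: 0% = DMSO wells and 100% = 10 µM SAHA wells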
* = called active by the depositor; . = no result shown.

SMILES | AHR activator | MC4R ag barr | m5-HT2A agonist | MC4R antagonist | FXN GAA850 act
CC(C)C(=O)Nc1cccc(COc2cccc(CN(Cc3ccccc3)C(=O)OC(C)(C)C)c2)c1 | . | 4 | -2 | 10 | -2
Cc1ccc(/C=N\NC(=O)c2cncc(Br)c2)o1 | 64* | -2 | -4 | -6 | 0
COc1cccc(OC)c1CN1CCCC(C(=O)c2ccccc2SC)C1 (stereo not given) | 26 | -4 | -4 | -1 | -2
Cc1ccc(C(=O)/C=C/c2ccccc2[N+](=O)[O-])cc1 | 27 | 2 | -1 | 0 | 3
O=S(=O)(c1ccccc1)N1c2cc(Cl)ccc2Oc2nc3ccccc3nc21 | 74* | -3 | -8 | -2 | 2
COc1ccc(OC)c(S(=O)(=O)NCC(c2ccc3c(c2)OCO3)N2CCOCC2)c1 (stereo not given) | 0 | -1 | 0 | -2 | 1
Cc1cc(C(=O)N/N=C/c2cccc(Cl)c2Cl)no1 | 47* | -1 | 2 | -7 | 5
O=C1C(NS(=O)(=O)c2ccccc2)=C(N2CCN(c3ccc(F)cc3)CC2)C(=O)c2ccccc21 | 66* | -5 | -1 | 4 | 3
COc1ccc(C(=O)COC(=O)c2sccc2C)cc1OC | 1 | 2 | 8 | -2 | 3
COc1ccc(CN2CC[C@H]3C=CC[C@@H](C(=O)Nc4ccc(Cl)c(C(F)(F)F)c4)[C@H]3C2=O)cc1OC | 1 | 2 | -10 | 9 | -1
COc1ccc(-c2cc(C(=O)N(C)Cc3ccccc3F)c3ccccc3n2)cc1OC | 71* | -1 | 5 | 0 | -5
Oc1ccc(Cl)cc1Nc1nc(NCC2CCCO2)c2ccccc2n1 (stereo not given) | 12 | 12* | -2 | 6 | -1
O=C(Nc1nnc(C2CC2)s1)c1cc([N+](=O)[O-])ccc1N1CCCCC1 | 49* | -2 | 1 | 8 | 2
CN(C(=O)c1cccc(C#CC(C)(C)O)c1)C1CCCN(Cc2ccccc2F)C1 (stereo not given) | -2 | -1 | -4 | 20 | -2
CC(=Cc1ccccc1)C=C1SC(=S)N(CCCC(=O)Nc2ccc(C(=O)O)c(O)c2)C1=O | . | 1 | -4 | 23 | -5
COCCn1c(C)cc(/C=C(\C#N)C(=O)OCC(=O)Nc2ccc(S(N)(=O)=O)cc2)c1C | . | -2 | -1 | -2 | 2
Cc1ccc(-n2c(C)nnc2SCC(=O)N(C)C2CCS(=O)(=O)C2)cc1 (stereo not given) | -2 | 0 | 3 | 4 | 0
Cc1ccc2nc(/C(C#N)=C/c3ccc(O)c(O)c3)[nH]c2c1 | 62* | -3 | -2 | 1 | 7
Cc1ccc(NC(=S)N2CCC(c3nc4ccccc4s3)CC2)cc1C | -5 | 4 | 4 | 5 | -1
COc1ccccc1NC(=O)c1cc(Cl)ccc1NC(=O)c1ccco1 | 63* | 5 | 3 | 18 | 0
CN(C)c1ccc(NC(=O)c2ccc(Cn3cc([N+](=O)[O-])cn3)cc2)cc1 | 71* | -2 | 0 | -3 | 2
COc1ccc(S(=O)(=O)N(C)C[C@H]2Oc3ncc(Br)cc3C(=O)N([C@@H](C)CO)C[C@@H]2C)cc1 | . | -1 | 4 | 9 | 2
Cc1ccc(/C=N/NC(=O)c2cccs2)o1 | 78* | 0 | 0 | 10 | 2
CC(C)(C)c1ccc(/C=N/NC(=S)Nc2cccnc2)cc1 | 34 | . | . | . | .
CCOc1ccc(OCc2ccc(C(=O)N3CCc4ccccc4C3)o2)cc1 | 4 | 1 | 15* | 3 | 0
SMILES | AHR activator | MC4R ag barr | m5-HT2A agonist | MC4R antagonist | FXN GAA850 act
NNc1nc(-c2ccccc2)cc(-c2ccc(Br)cc2)n1 | 69* | 3 | 2 | 0 | 1
O=C(Nc1nc2ccccc2s1)Nc1ccc(F)cc1F | 71* | 3 | 2 | 0 | 4
C#CC[N+]1(CC#Cc2ccccc2)CCCC1 | 1 | -1 | -4 | 2 | 0
OC[C@@H]1CN(Cc2ccncc2)C[C@H](n2cnc3c(NC4CCCC4)ncnc32)O1 | . | 0 | 9 | -2 | 3
COc1ccccc1C(=O)Nc1cc(C)ccc1NC(=O)c1ccco1 | 65* | 0 | -3 | -3 | -2
Cc1ccc(C(=O)NC(=S)NCC(=O)c2ccccc2)cc1 | 10 | 11* | -2 | -6 | 0
CCN(CC)C(=N)/C(C#N)=N/Nc1ccc(C)cc1 | 75* | -2 | -3 | -20 | 6
Cc1cc(NS(=O)(=O)c2ccc(Nc3nc(-c4ccc(C)c(C)c4)cs3)cc2)no1 | 0 | 1 | 14 | 23 | 1
Cc1c(Nc2cc(Cl)c3nonc3c2[N+](=O)[O-])c(=O)n(-c2ccccc2)n1C | . | -6 | -9 | -23 | 13*
CCOc1ccc(NC(=S)N2CCN(S(C)(=O)=O)CC2)cc1 | . | -1 | 2 | 4 | -2
O=C(Nc1cccnc1)Nc1cccc([N+](=O)[O-])c1 | 77* | -1 | -7 | 10 | -1
CCN(CC(=O)NCc1ccc(F)cc1)C(=O)c1cccc(S(=O)(=O)N(C)c2ccc(OC)cc2)c1 | . | 0 | 1 | 7 | 1
O=C(NNC(=S)Nc1ccc(F)cc1)c1ccccc1OC(F)F | 92* | -1 | -1 | 5 | 1
C=CCn1c(=O)c(C(=O)Nc2ccccc2O)c(O)c2ccccc21 | 63* | 5 | -1 | 11 | 3
Cc1ccc2nc(SCC(=O)Nc3ccc(C)c([N+](=O)[O-])c3)[nH]c2c1 | 86* | 1 | 3 | 5 | 2
CCC(C)c1ccccc1NC(=O)C(C)OC(=O)c1ccco1 (stereo not given) | -1 | -3 | 0 | 4 | 1
COc1cccc(NC(=O)c2ccc3c(c2)N(C)CCS3)c1 | 20 | 1 | -1 | -2 | 3
Oc1ccccc1-c1cc(-c2cccc(F)c2)n[nH]1 | 72* | 3 | -4 | 1 | 7
O=C(Nc1nc(-c2ccc(Cl)s2)cs1)c1cccs1 | 71* | -2 | -6 | 1 | 6
COc1cccc(C(=O)Nc2ccc(NC(=O)C3C4C=CC(C4)C3C(=O)O)cc2)c1 (stereo not given) | 73* | 2 | 2 | -2 | 5
O=C1NC2(CCC3(CC2)OCCO3)NN1c1ccccc1 | 19 | -2 | 0 | 3 | 2
COc1ccc(S(=O)(=O)N=N/C=C2\C=CC=CN2O)cc1OC | . | 1 | 6 | -2 | 1
COc1cccc(Nc2nc(NCCO)nc(N3CCCC3)n2)c1 | 48* | -2 | 13 | -1 | 2
CN1CCN(Cc2nc3ccccc3c(=O)n2Cc2nc(-c3cccc([N+](=O)[O-])c3)cs2)CC1 | . | 1 | -6 | 15 | -2
CC(=O)c1sc(Nc2ccccn2)nc1C | 61* | -1 | -3 | 8 | 2
CC(C)(C)NC(=O)C(c1cc2ccccc2o1)n1c(-c2ccc(-c3ccccc3)cc2)nc2ccccc21 (stereo not given) | . | . | -2 | . | .
CCn1c(SCC(=O)c2ccc3ccccc3c2)nnc1-c1ccco1 | 78* | 0 | 7 | -5 | 5

High-throughput results as filed in PubChem BioAssay.
